Source: ChEMBL document CHEMBL1156769, “9-Arylpurines as a novel class of enterovirus inhibitors” (J Med Chem, 2010)

Key:
Coxsackievirus B3 = assay: Antiviral activity against Coxsackievirus B3 infected in african green monkey Vero cells assessed as reduction of virus-induced cytopathic effect after 3 days by MTS assay; type: functional, organism-based; settings: Enterovirus B, 72 h
Procedure, shortened: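 CPE-reduction assay in confluent Vero cells. Serial compound dilutions and 100 CCID50 of CVB3 were added, then incubated 3 days at 37 °C until complete CPE in the virus control. Optical density after MTS/PMS was read at 498 nm relative to uninfected untreated cells. EC50 was interpolated linearly; mean ± SD of at least three independent experiments.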

[1] = Cytotoxicity against human HeLa cells after 3 days by MTS assay; type: cell-based
Procedure, shortened: (§1)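 Uninfected cultures in the antiviral-assay setup were exposed to serial compound dilutions for three days at 37 °C. Viability was read by the MTS method. CC50, the concentration inhibiting cell proliferation by 50%, was obtained by linear interpolation; mean ± SD of at least three independent experiments.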

[2] = Cytotoxicity against human MRC5 cells after 3 days by MTS assay; type: cell-based; procedure, shortened: as §1
[3] = Cytotoxicity against african green monkey Vero cells after 3 days by MTS assay; type: cell-based; settings: chlorocebus sabaeus; procedure, shortened: as §1
[4] = Cytotoxicity against african green monkey Vero cells after 3 days by Cell titer glo luminescent assay; type: cell-based; settings: chlorocebus sabaeus
Procedure, shortened: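 Uninfected Vero cells were incubated with serial compound dilutions for three days at 37 °C, using the same setup as the antiviral assay. Survival was measured with the CellTiter-Glo luminescent viability assay. CC50 (50% inhibition of proliferation) was determined by linear interpolation; mean ± SD of at least three independent experiments.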

[5] = Antiviral activity against Echovirus 11 Gregory assessed as reduction of virus-induced cytopathic effect after 3 days by MTS assay; type: functional, Echovirus 11 (strain Gregory)
Procedure, shortened: (§2)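 Confluent MRC-5 monolayers received serial compound dilutions plus 100 CCID50 of virus and were incubated 3 days at 37 °C, until full CPE appeared in the untreated virus control. Viability was read by MTS/PMS at 498 nm and compared with uninfected, compound-free cells. EC50 (50% CPE inhibition) was obtained by linear interpolation; mean ± SD of at least three independent experiments.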

[6] = Antiviral activity against Coxsackievirus A16 G10 infected in human MRC5 cells assessed as reduction of virus induced cytopathic effect after 3 days by MTS assay; type: functional, cell-based, Human coxsackievirus A16 (strain G-10); settings: Enterovirus A, MRC5, 72 h; procedure, shortened: as §2
Coxsackievirus A24 = assay: Antiviral activity against Coxsackie virus A24 infected in human MRC5 cells assessed as reduction of virus induced cytopathic effect after 3 days by MTS assay; type: functional, organism-based; settings: Enterovirus C, MRC5, 72 h
Procedure, shortened: (§3)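 Confluent MRC-5 monolayers were cultured at 37 °C and given serial compound dilutions plus 100 CCID₅₀ virus. EC₅₀ (50% CPE inhibition) was found by linear interpolation. Values are the mean ± SD of at least three independent experiments.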

[7] = Antiviral activity against Echovirus 9 Hill assessed as reduction of virus-induced cytopathic effect after 3 days by MTS assay; type: functional, Echovirus 9 (strain Hill); procedure, shortened: as §2
rhinovirus A2 = assay: Antiviral activity against Rhinovirus 2 infected in human HeLa-R cells assessed as reduction of virus induced cytopathic effect after 3 days by MTS assay; type: functional, organism-based; settings: Rhinovirus A, 72 h
Procedure, shortened: (§4)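 Rhinoviruses were cultured in HeLa R cells at 35 °C. Confluent cells received serial compound dilutions and 100 CCID50 of virus until complete CPE developed in the virus control. Survival was quantified by MTS/PMS at 498 nm versus uninfected compound-free cells. EC50 was calculated by linear interpolation; mean ± SD of at least three independent experiments.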

Poliovirus 1 = assay: Antiviral activity against Poliovirus1 sabin infected in Vero cells assessed as reduction of virus induced cytopathic effect after 3 days by MTS assay; type: functional, cell-based; settings: Enterovirus C, 72 h
Procedure, shortened: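 Vero cells were grown to confluence at 37 °C and then given serial compound dilutions together with 100 CCID₅₀ virus. After 3 days, once virus controls reached full CPE, cell viability was measured by MTS/PMS as absorbance at 498 nm, relative to uninfected untreated wells. EC₅₀ was interpolated linearly as the concentration giving 50% CPE inhibition. Results are the mean ± SD of three or more independent experiments.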

[8] = Antiviral activity against Enterovirus 71 BrCr infected in human RD cells assessed as reduction of virus induced cytopathic effect after 3 days by MTS assay; type: functional, cell-based, Human enterovirus 71 (strain BRCR); settings: Enterovirus A, 72 h
Procedure, shortened: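 Virus was cultured in RD cells at 37 °C. Confluent cells were given serial compound dilutions with 100 CCID50 of virus for 3 days, until complete CPE in untreated infected controls. Cell viability was measured by MTS/PMS absorbance at 498 nm. EC50 was derived by linear interpolation; mean ± SD of at least three independent experiments.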

rhinovirus B14 = assay: Antiviral activity against Rhinovirus 14 infected in human HeLa-R cells assessed as reduction of virus induced cytopathic effect after 3 days by MTS assay; type: functional, organism-based; settings: Rhinovirus B, 72 h; procedure, shortened: as §4
[9] = Antiviral activity against Coxsackie virus A21 Coe infected in human MRC5 cells assessed as reduction of virus induced cytopathic effect after 3 days by MTS assay; type: functional, cell-based, Human coxsackievirus A21 (strain Coe); settings: Enterovirus C, MRC5, 72 h; procedure, shortened: as §3

Compound `OCc1cccc(-n2cnc3c(Cl)ncnc32)c1` has an EC50 (Coxsackievirus B3) of 14.2 µM, an EC90 (Coxsackievirus B3) of 30 µM and a CC50 at 72 h [1] of 175 µM. For the same compound, the CC50 at 72 h [2] was 229 µM, the CC50 at 72 h [3] was > 100 µM and the CC50 at 72 h [4] was 200 µM.
With `Cc1ncnc2c1ncn2-c1cccc(CO)c1` the EC50 (Coxsackievirus B3) was > 100 µM and the CC50 at 72 h [3] was > 100 µM.
With `CC(C)COc1ccc(-n2cnc3c(Cl)ncnc32)cc1` the EC50 (Coxsackievirus B3) was > 100 µM and the CC50 at 72 h [3] was > 100 µM.
For `CC(=O)c1cccc(-n2nnc3c(Cl)ncnc32)c1`, the EC50 (Coxsackievirus B3) was > 44 µM and the CC50 at 72 h [3] was 44 µM.
With `Cc1nc(Cl)c2ncn(-c3cccc(C(C)(C)O)c3)c2n1` the EC50 (Coxsackievirus B3) was 8 µM, the EC90 (Coxsackievirus B3) was 7.4 µM and the CC50 at 72 h [1] was > 250 µM. The CC50 at 72 h [2] was > 250 µM, the CC50 at 72 h [3] was > 100 µM and the CC50 at 72 h [4] was > 250 µM.
In the case of `COc1cccc(Cn2cnc3ncnc(Cl)c32)c1`, the EC50 (Coxsackievirus B3) is reported as 75 µM, the EC90 (Coxsackievirus B3) is reported as > 100 µM and the CC50 at 72 h [3] is reported as > 100 µM.
With `O=C(c1ccccc1)c1ccc(-n2cnc3c(Cl)ncnc32)cc1` the EC50 (Coxsackievirus B3) was 67 µM, the EC90 (Coxsackievirus B3) was 85 µM and the CC50 at 72 h [3] was > 100 µM.
With `CC(=O)c1cc(-n2cnc3c(Cl)ncnc32)ccc1F` the EC50 (Coxsackievirus B3) was 9.3 µM, the EC90 (Coxsackievirus B3) was 15 µM and the CC50 at 72 h [3] was > 100 µM.
In the case of `Clc1ncnc2c1ncn2-c1ccc2c(c1)OCO2`, the EC50 (Coxsackievirus B3) is reported as > 100 µM and the CC50 at 72 h [3] is reported as > 100 µM.
With `CNc1ncnc2c1ncn2-c1cccc(CO)c1` the EC50 (Coxsackievirus B3) was > 100 µM and the CC50 at 72 h [3] was > 100 µM.
With `OCc1ccc(-n2cnc3c(Cl)ncnc32)cc1` the EC50 (Coxsackievirus B3) was 11 µM, the EC90 (Coxsackievirus B3) was 20 µM and the CC50 at 72 h [3] was > 100 µM.
With `CC(=O)c1cccc(-n2cnc3c(Cl)ncnc32)c1` the EC50 (Coxsackievirus B3) was 7.3 µM, the EC90 (Coxsackievirus B3) was 9.1 µM and the EC50 [5] was > 100 µM. The EC50 [6] was 2.7 µM, the CC50 at 72 h [1] was 144 µM and the EC50 (Coxsackievirus A24) was 2.7 µM. The EC50 [7] was 3.3 µM, the EC50 (rhinovirus A2) was > 100 µM and the EC50 (Poliovirus 1) was > 100 µM. For the same compound, the EC50 [8] was > 100 µM, the EC50 (rhinovirus B14) was > 100 µM and the CC50 at 72 h [2] was 238 µM. For the same compound, the CC50 at 72 h [3] was > 100 µM, the EC50 [9] was 4.5 µM and the CC50 at 72 h [4] was > 250 µM.
For `Nc1nc(Cl)c2ncn(-c3cccc(CO)c3)c2n1`, the EC50 (Coxsackievirus B3) was 17 µM, the EC90 (Coxsackievirus B3) was 25 µM and the CC50 at 72 h [3] was > 100 µM.
In the case of `COc1ccc(C(C)=O)cc1-n1cnc2c(Cl)nc(C)nc21`, the EC50 (Coxsackievirus B3) is reported as > 100 µM and the CC50 at 72 h [3] is reported as > 100 µM.
In the case of `OCc1cccc(-n2cnc3c(Br)ncnc32)c1`, the EC50 (Coxsackievirus B3) is reported as 22 µM, the EC90 (Coxsackievirus B3) is reported as 29 µM and the CC50 at 72 h [3] is reported as > 100 µM.
In the case of `CC(=O)c1cccc(Nc2ncnc(Cl)c2N)c1`, the EC50 (Coxsackievirus B3) is reported as > 100 µM and the CC50 at 72 h [3] is reported as > 100 µM.
In the case of `CC(=O)c1cccc(Nc2nc(C)nc(Cl)c2N)c1`, the EC50 (Coxsackievirus B3) is reported as > 100 µM and the CC50 at 72 h [3] is reported as > 100 µM.
With `CC(=O)c1cccc(-n2c(C)nc3c(Cl)ncnc32)c1` the EC50 (Coxsackievirus B3) was 12.2 µM, the EC90 (Coxsackievirus B3) was 22 µM and the CC50 at 72 h [3] was > 100 µM.
In the case of `CC(=O)c1cccc(-n2cnc3c(Cl)nc(C)nc32)c1`, the EC50 (Coxsackievirus B3) is reported as 8.7 µM, the EC90 (Coxsackievirus B3) is reported as 14 µM and the CC50 at 72 h [3] is reported as > 100 µM.
In the case of `CC(=O)c1cccc(-n2c(C)nc3c(Cl)nc(C)nc32)c1`, the EC50 (Coxsackievirus B3) is reported as 11 µM, the EC90 (Coxsackievirus B3) is reported as 15 µM and the CC50 at 72 h [3] is reported as > 100 µM.
In the case of `CC(=O)c1cccc(-n2c(=O)[nH]c3c(Cl)ncnc32)c1`, the EC50 (Coxsackievirus B3) is reported as 9.3 µM, the EC90 (Coxsackievirus B3) is reported as 18 µM and the CC50 at 72 h [3] is reported as > 100 µM.
In the case of `OCc1cccc(-n2cnc3c(Cl)nc(Cl)nc32)c1`, the EC50 (Coxsackievirus B3) is reported as > 8.8 µM and the CC50 at 72 h [3] is reported as 8.8 µM.
With `OCc1cccc(-n2cnc3cncnc32)c1` the EC50 (Coxsackievirus B3) was > 100 µM and the CC50 at 72 h [3] was > 100 µM.
In the case of `CC(=O)c1ccc(-n2cnc3c(Cl)ncnc32)cc1`, the EC50 (Coxsackievirus B3) is reported as 35.3 µM, the EC90 (Coxsackievirus B3) is reported as 51 µM and the CC50 at 72 h [3] is reported as > 100 µM.
With `COC(=O)c1cccc(-n2cnc3c(Cl)ncnc32)c1` the EC50 (Coxsackievirus B3) was 11.1 µM, the EC90 (Coxsackievirus B3) was 22 µM and the CC50 at 72 h [3] was > 100 µM.
For `CC(=O)c1cccc(-n2c(=O)[nH]c3c(Cl)nc(C)nc32)c1`, the EC50 (Coxsackievirus B3) was 6.7 µM, the EC90 (Coxsackievirus B3) was 10 µM and the CC50 at 72 h [1] was > 250 µM. The CC50 at 72 h [2] was > 250 µM, the CC50 at 72 h [3] was > 100 µM and the CC50 at 72 h [4] was > 250 µM.
In the case of `COc1ncnc2c1ncn2-c1cccc(CO)c1`, the EC50 (Coxsackievirus B3) is reported as > 100 µM and the CC50 at 72 h [3] is reported as > 100 µM.
With `COc1cccc(Cn2cnc3c(Cl)ncnc32)c1` the EC50 (Coxsackievirus B3) was 53 µM, the EC90 (Coxsackievirus B3) was 70 µM and the CC50 at 72 h [3] was > 100 µM.
In the case of `COc1ccc(C(C)=O)cc1-n1cnc2c(Cl)ncnc21`, the EC50 (Coxsackievirus B3) is reported as > 57 µM and the CC50 at 72 h [3] is reported as > 100 µM.
For `Cc1nc(Cl)c2[nH]c(=O)n(-c3cccc(C(C)(C)O)c3)c2n1`, the EC50 (Coxsackievirus B3) was 22 µM, the EC90 (Coxsackievirus B3) was 29 µM and the CC50 at 72 h [3] was > 100 µM.
In the case of `OCc1cccc(-n2cnc3c(O)ncnc32)c1`, the EC50 (Coxsackievirus B3) is reported as > 100 µM and the CC50 at 72 h [3] is reported as > 100 µM.
With `CC(=O)c1cccc(-n2nnc3c(Cl)nc(C)nc32)c1` the EC50 (Coxsackievirus B3) was > 44 µM and the CC50 at 72 h [3] was 44 µM.
With `CC(C)COc1cccc(-n2cnc3c(Cl)ncnc32)c1` the EC50 (Coxsackievirus B3) was 29 µM, the EC90 (Coxsackievirus B3) was > 100 µM and the CC50 at 72 h [3] was > 100 µM.
With `COc1cccc(-n2cnc3c(Cl)ncnc32)c1` the EC50 (Coxsackievirus B3) was 12 µM, the EC90 (Coxsackievirus B3) was 22 µM and the CC50 at 72 h [3] was > 100 µM.
For `Fc1cccc(F)c1[C@@H]1SCc2nc3cc(C(F)(F)F)ccc3n21`, the EC50 (Coxsackievirus B3) was 1.2 µM and the CC50 at 72 h [3] was > 100 µM.
In the case of `CC(C)S(=O)(=O)n1c(N)nc2ccc(/C(=N/O)c3ccccc3)cc21` [ENVIROXIME], the EC50 (Coxsackievirus B3) is reported as 0.7 µM and the CC50 at 72 h [3] is reported as > 100 µM.
